In ChEMBL document CHEMBL4393670 (J Med Chem, 2019):
Calls of active or inactive are those of the source. The rule behind the calls is not given here. Residues, ends and D or L forms follow the SMILES beside them. *: point of attachment. Cbz = O=C(OCc1ccccc1)*; Boc = CC(C)(C)OC(=O)*; OBn = c1ccc(CO*)cc1; OtBu = CC(C)(C)O*

Assays:
[1] = target: T1, Proteasome subunit beta type-9 (Homo sapiens, UniProt P28065); experiment: Inhibition of purified human 20S immunoproteasome beta1 subunit using Ac-Pro-Ala-Leu-AMC as substrate pretreated for 1 hr followed by substrate addition and measured at 1 min interval by fluorescence assay
T1 sequence (P28065 whole entry): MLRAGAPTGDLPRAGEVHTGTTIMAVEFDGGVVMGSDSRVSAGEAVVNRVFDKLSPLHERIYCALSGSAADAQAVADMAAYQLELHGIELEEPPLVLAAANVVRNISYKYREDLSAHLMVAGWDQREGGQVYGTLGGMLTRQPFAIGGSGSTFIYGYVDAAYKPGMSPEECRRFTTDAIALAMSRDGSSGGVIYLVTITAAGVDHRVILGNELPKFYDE

[2] = tested on: NCI-H23; experiment: Cytotoxicity against human NCI-H23 cells after 72 hrs by CellTiter 96 AQueous one solution cell proliferation assay; type: functional, cell-based; conditions: NCI-H23, 72 h
Outline: (§1)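 Cells in RPMI1640 with 10% FBS; H23 plated at 5000, H727, RPMI8226 and the Cfz-resistant subline at 10 000 cells/well. Resistant subline adapted to stepwise Cfz up to 80 nM over ~6 months, kept in 80 nM, then Cfz-free ~1 week before testing.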

[3] = tested on: NCI-H727; experiment: Cytotoxicity against human NCI-H727 cells after 72 hrs by CellTiter 96 AQueous one solution cell proliferation assay; type: functional, cell-based; conditions: NCI-H727, 72 h; outline: as §1
[4] = species: Homo sapiens; experiment: Cytotoxicity against human Btz-resistant multiple myeloma cells at 10 uM after 48 hrs by CellTiter Glo luminescent cell viability assay
[5] = Selectivity ratio of IC50 for human RPMI8226/Cfzr cells to IC50 for human RPMI8226 cells; type: functional
[6] = tested on: RPMI-8226; experiment: Cytotoxicity against human RPMI8226 cells after 72 hrs by CellTiter 96 AQueous one solution cell proliferation assay; type: functional, cell-based; conditions: RPMI-8226, 72 h; outline: as §1
[7] = Selectivity ratio of IC50 for human NCI-H727 cells to IC50 for human NCI-H23 cells; type: functional
[8] = target: T2, Proteasome Macropain subunit MB1 (Homo sapiens, UniProt P28074); experiment: Inhibition of 20S proteasome beta5 subunit in human RPMI8226 cell lysate using Suc-LLVY-AMC as substrate pretreated for 1 hr followed by substrate addition and measured at 1 min interval by fluorescence assay; type: subcellular
T2 sequence (P28074 whole entry): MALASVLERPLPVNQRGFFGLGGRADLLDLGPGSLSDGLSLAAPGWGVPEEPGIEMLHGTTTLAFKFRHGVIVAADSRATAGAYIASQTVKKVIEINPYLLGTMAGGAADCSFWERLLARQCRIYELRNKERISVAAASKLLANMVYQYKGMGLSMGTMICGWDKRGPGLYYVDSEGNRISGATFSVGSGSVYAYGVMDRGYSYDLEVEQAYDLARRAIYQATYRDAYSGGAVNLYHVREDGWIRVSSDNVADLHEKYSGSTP

[9] = Cytotoxicity against human RPMI8226/Cfzr cells after 72 hrs by CellTiter 96 AQueous one solution cell proliferation assay; type: functional, cell-based; conditions: RPMI-8226, 72 h; outline: as §1
[10] = species: Homo sapiens; experiment: Cytotoxicity against human multiple myeloma cells at 10 uM after 48 hrs by CellTiter Glo luminescent cell viability assay
[11] = Stability in Sprague-Dawley rat liver homogenate at 1 uM measured up to 20 mins by LC-MS/MS analysis
[12] = Potency index, ratio of carfilzomib IC50 to test compound IC50 for human RPMI8226/Cfzr cells; type: functional
[13] = tested on: NCI-H727; experiment: Potency index, ratio of carfilzomib IC50 to test compound IC50 for human NCI-H727 cells; type: functional
[14] = Half life in patient with relapsed and refractory multiple myeloma; type: ADME; conditions: human, in vivo
[15] = target: ATP-dependent translocase ABCB1 (Homo sapiens, UniProt P08183); experiment: Inhibition of P-gp in human RPMI8226/Cfzr cells assessed as potentiation of carfilzomib-induced cytotoxicity at 7.5 uM measured after 72 hrs by CellTiter 96 AQueous one solution cell proliferation assay; type: cell-based
ATP-dependent translocase ABCB1, sequence (P08183 whole entry): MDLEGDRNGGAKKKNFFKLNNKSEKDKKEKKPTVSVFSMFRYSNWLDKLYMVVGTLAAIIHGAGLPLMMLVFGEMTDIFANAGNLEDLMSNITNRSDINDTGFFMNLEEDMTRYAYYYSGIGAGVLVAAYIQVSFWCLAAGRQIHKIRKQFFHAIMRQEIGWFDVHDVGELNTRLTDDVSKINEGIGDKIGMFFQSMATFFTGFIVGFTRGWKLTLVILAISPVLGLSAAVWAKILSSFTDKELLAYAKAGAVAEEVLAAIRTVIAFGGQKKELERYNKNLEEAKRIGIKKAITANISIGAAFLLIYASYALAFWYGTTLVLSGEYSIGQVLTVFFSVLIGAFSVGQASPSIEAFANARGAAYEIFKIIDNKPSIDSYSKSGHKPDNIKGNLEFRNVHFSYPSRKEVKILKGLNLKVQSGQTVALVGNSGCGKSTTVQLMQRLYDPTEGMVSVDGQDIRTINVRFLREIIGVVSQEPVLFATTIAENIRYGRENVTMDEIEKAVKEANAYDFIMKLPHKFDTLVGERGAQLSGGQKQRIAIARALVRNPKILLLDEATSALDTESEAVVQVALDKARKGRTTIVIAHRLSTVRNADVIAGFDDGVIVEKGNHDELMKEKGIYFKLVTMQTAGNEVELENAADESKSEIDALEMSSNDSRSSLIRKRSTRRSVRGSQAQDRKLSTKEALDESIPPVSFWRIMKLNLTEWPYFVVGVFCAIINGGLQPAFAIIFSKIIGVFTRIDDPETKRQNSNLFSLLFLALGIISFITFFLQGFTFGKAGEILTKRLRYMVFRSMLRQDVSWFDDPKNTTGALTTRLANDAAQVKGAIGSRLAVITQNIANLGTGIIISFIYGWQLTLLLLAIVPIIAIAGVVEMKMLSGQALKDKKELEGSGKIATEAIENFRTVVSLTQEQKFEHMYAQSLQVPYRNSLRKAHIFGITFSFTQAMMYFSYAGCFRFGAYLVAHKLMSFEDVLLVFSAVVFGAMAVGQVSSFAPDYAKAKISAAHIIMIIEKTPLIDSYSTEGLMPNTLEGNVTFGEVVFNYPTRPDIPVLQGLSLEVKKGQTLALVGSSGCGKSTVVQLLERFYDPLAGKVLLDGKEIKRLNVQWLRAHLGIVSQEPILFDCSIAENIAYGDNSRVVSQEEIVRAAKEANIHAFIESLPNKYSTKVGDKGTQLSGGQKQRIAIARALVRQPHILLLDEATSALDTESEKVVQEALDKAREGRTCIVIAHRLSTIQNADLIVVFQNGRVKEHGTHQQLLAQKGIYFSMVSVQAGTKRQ

SMILES	IC50 [2] [µM]	IC50 [3] [µM]	Ratio IC50 [7]	IC50 [8] [µM]	IC50 [9] [µM]	further results
CCCCCCC(=O)N[C@@H](C)C(=O)N[C@@H](CC(C)C)C(=O)[C@@]1(CO[Si](C)(C)C(C)(C)C)CO1	3.37	5.21	1.5	> 10	2.14 to 3.72	IC50 [1]: 0.14 µM; Activity [4]: Active; Ratio IC50 [5]: 1.7; IC50 [6]: 2.14 µM; Activity [10]: Active
CC(=O)N[C@@H](CSC(=O)[C@]1([C@@H](O)C(C)C)NC(=O)[C@H](C)[C@@H]1O)C(=O)O [LACTACYSTIN]	5.23	> 100	>19	–	–	–
CCCCCCC(=O)N[C@@H](CO)C(=O)N[C@@H](CC(C)C)C(=O)[C@@]1(COCOCCOC)CO1	3.4	4.49	1.3	–	3.41	Activity [4]: Active; Ratio IC50 [5]: 1.6; IC50 [6]: 2.08 µM; Activity [10]: Active
CC(C)C[C@H](NC(=O)[C@H](CCc1ccccc1)NC(=O)CN1CCOCC1)C(=O)N[C@@H](Cc1ccccc1)C(=O)N[C@@H](CC(C)C)C(=O)[C@@]1(CO)CO1	0.0294	0.061	–	0.0021	0.106	IC50 [1]: 0.743 µM; Stability [11]: Stable; Ratio IC50 [12]: 3; Ratio IC50 [13]: 10
CC[C@H](C)[C@H](NC(=O)[C@H]([C@@H](C)CC)N(C)C(C)=O)C(=O)N[C@H](C(=O)N[C@@H](CC(C)C)C(=O)[C@@]1(C)CO1)[C@@H](C)O [EPOXOMYCIN]	–	–	–	–	0.541	Ratio IC50 [5]: 49.2; IC50 [6]: 0.011 µM
COCOC[C@]1(C(=O)[C@H](CC(C)C)NC(=O)[C@H](Cc2ccccc2)NC(=O)[C@H](CC(C)C)NC(=O)[C@H](CCc2ccccc2)NC(=O)CN2CCOCC2)CO1	–	–	–	> 1	–	–
CC(C)C[C@H](NC(=O)[C@H](CCc1ccccc1)NC(=O)CN1CCOCC1)C(=O)N[C@@H](Cc1ccccc1)C(=O)N[C@@H](CC(C)C)C(=O)[C@@]1(C)CO1 [CARFILZOMIB]	0.018 to 0.0183	0.61 to 0.611	–	–	0.269 to 0.27	half-life [14]: < 1 h; Stability [11]: Stable; IC50 [6]: 0.007 µM
CC(C)C[C@@H](C=O)NC(=O)[C@H](CC(C)C)NC(=O)[C@H](CC(C)C)NC(=O)OCc1ccccc1 [MG-132] (Cbz-Leu-Leu-Leu-aldehyde)	0.48	0.98	2	–	–	–
COC[C@]1(C(=O)[C@H](CC(C)C)NC(=O)[C@H](Cc2ccccc2)NC(=O)[C@H](CC(C)C)NC(=O)[C@H](CCc2ccccc2)NC(=O)CN2CCOCC2)CO1	–	–	–	> 1	–	–
CC(C)(C)OC(=O)N[C@@H](CC(=O)OCc1ccccc1)C(=O)N[C@@H](CCCCNC(=O)OCc1ccccc1)C(=O)OC(C)(C)C [REVERSIN 121] (Boc-Asp(OBn)-Lys(Cbz)-OtBu)	–	–	–	–	–	inhibition (INH) [15]: Active
COCCOCOC[C@]1(C(=O)[C@H](CC(C)C)NC(=O)[C@H](Cc2ccccc2)NC(=O)[C@H](CC(C)C)NC(=O)[C@H](CCc2ccccc2)NC(=O)CN2CCOCC2)CO1	–	–	–	> 1	–	–
CC(C)C[C@H](NC(=O)[C@H](CCc1ccccc1)NC(=O)CN1CCOCC1)C(=O)N[C@@H](Cc1ccccc1)C(=O)N[C@@H](CC(C)C)C(=O)[C@@]1(COS(C)(=O)=O)CO1	0.311	0.834	–	0.008	–	–
CC(C)C[C@H](NC(=O)[C@H](Cc1ccccc1)NC(=O)c1cnccn1)B(O)O [BORTEZOMIB]	0.01	0.025	2.5	–	–	–
CCCCCCC(=O)N[C@@H](C)C(=O)N[C@@H](CC(C)C)C(=O)[C@@]1(CO)CO1	0.58	0.69	–	1.7	0.31	IC50 [1]: 0.036 µM
CC(C)C[C@H](NC(=O)[C@H](CCc1ccccc1)NC(=O)CN1CCOCC1)C(=O)N[C@@H](Cc1ccccc1)C(=O)N[C@@H](CC(C)C)C(=O)[C@@]1(CO[Si](c2ccccc2)(c2ccccc2)C(C)(C)C)CO1	> 10	> 10	–	0.112	–	–
